Measurements as given in ChEMBL document CHEMBL1629588, “Ambuic acid inhibits the biosynthesis of cyclic peptide quormones in gram-positive bacteria” (Antimicrob Agents Chemother, 2009).
pIC50: −log10 of the molar value. Active and inactive are the calls of the source. The calls are words filed in the database; no cut-off is given here.

Assays:
[1] = tested on: Enterococcus faecalis; experiment: Inhibition of GBAP biosynthesis in Enterococcus faecalis OU510 harboring pQU2200 and pQU2301 assessed as proteolytic processing of Hexahistidine-tagged FsrD after 5 hrs by Western blot analysis; format: functional, organism-based
In short: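 OU510 carrying pQU2200 (FsrB') and pQU2301 (His6-tagged FsrD) inoculated (6 µl overnight culture) into 1.0 ml THB with inhibitor at various concentrations. Nisin added at 2 h to induce, cells harvested 3 h later. Cells boiled in SDS-PAGE sample buffer; extracts analysed by Western blot with anti-His-tag antibody. Supernatant GBAP activity read by OU510 gelatinase induction.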

[2] = tested on: Enterococcus faecalis; experiment: Antimicrobial activity against Enterococcus faecalis OG1RF assessed as growth inhibition at <1 mM after 5 hrs; format: functional
In short: (§1)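 E. faecalis OG1RF overnight culture (3 µl) inoculated into 0.5 ml THB with sample, grown 5 h at 37°C. Growth read as OD660. Supernatant (25 µl, after 9,100 x g spin) mixed with 0.5 ml azocoll suspension, 4 h at 170 rpm, centrifuged, gelatinase read as OD540. Duplicate experiments, mean ± SD.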

[3] = tested on: Enterococcus faecalis; experiment: Inhibition of gelatinase production in Enterococcus faecalis OG1RF at <1 mM after 5 hrs; format: functional; in short: as §1
[4] = tested on: Enterococcus faecalis; experiment: Inhibition of gelatinase production in Enterococcus faecalis OG1RF after 5 hrs; format: functional; in short: as §1
[5] = tested on: Enterococcus faecalis; experiment: Inhibition of gelatinase production in GBAP-negative Enterococcus faecalis OU510 at 100 uM after 5 hrs in presence of GBAP; format: functional, organism-based
In short: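 Overnight E. faecalis OU510 (3 µl) grown 5 h in 0.5 ml THB containing 100 µM inhibitor plus synthetic GBAP at various concentrations. Supernatant gelatinase measured by azocoll assay (OD540), growth by OD660. Duplicate experiments; gelatinase/growth ratio computed per experiment and averaged.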

[6] = tested on: Staphylococcus aureus; experiment: Inhibition of quormone AIP-I biosynthesis in Staphylococcus aureus 12600T at 50 uM by LC/MS analysis; format: functional, organism-based
In short: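 S. aureus 12600T overnight culture (20 µl) inoculated into 2 ml TSB-YE, grown 15 h. Filtered (0.22 µm) supernatant (40 µl) analysed by C18 LC/ESI-TOF MS, 20–40% acetonitrile in 0.05% TFA, 0.2 ml/min, 30°C. Extracted ion chromatogram at m/z 961–962.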

[7] = tested on: Staphylococcus aureus; experiment: Inhibition of agr quorom sensing in Staphylococcus aureus 8325-4 harboring pSB2035 assessed as […] at 50 to 200 uM after 7 hrs by GFP assay; format: functional, organism-based
In short: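 S. aureus 8325-4(pSB2035) washed and serially subcultured (1/20 twice, 2 h each), then diluted 1/50 into 200 µl medium with inhibitor, shaken 7 h. OD620 read; cells washed twice in PBS, GFP fluorescence read (ex 490/em 525 nm). Triplicate, mean ± SD. Quenching control: 200 µM added to washed untreated cells, fluorescence followed 15 min.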

[8] = tested on: Listeria innocua; experiment: Inhibition of quormone LsrD698 biosynthesis in Listeria innocua ATCC 33090T at 100 uM by LC/MS analysis; format: functional, organism-based
In short: (§2)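 L. innocua ATCC 33090T overnight culture (25 µl) grown 15 h in 5 ml chemically defined medium. Filtered supernatant loaded on C18 cartridge, washed with 10% acetonitrile/0.1% TFA, eluted with 60% acetonitrile/0.1% TFA. Eluate analysed by LC/MS monitoring m/z 699 (LsrD698) and m/z 827 (LsrD826).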

[9] = tested on: Listeria innocua; experiment: Inhibition of quormone LsrD826 biosynthesis in Listeria innocua ATCC 33090T at 100 uM by LC/MS analysis; format: functional, organism-based; in short: as §2
[10] = tested on: Staphylococcus aureus; experiment: Inhibition of hemolysin production in Staphylococcus aureus 12600T assessed as decrease in hemolytic zone on sheep blood agar at 20 mM after 16 to 48 hrs […]; format: functional, organism-based; settings: TDE = time-dependent effect
In short: (§3)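 Inhibitor in 50% acetonitrile (5 µl) spotted on sheep blood agar and dried. Plate incubated at 37°C; hemolytic clearance zone around colonies observed and photographed at 16, 24 and 48 h.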

[11] = tested on: Staphylococcus aureus; experiment: Inhibition of hemolysin production in Staphylococcus aureus 12600T assessed as decrease in hemolytic zone on sheep blood agar at 10 mM after 16 to 48 hrs […]; format: functional, organism-based; settings: TDE = time-dependent effect; in short: as §3
[12] = tested on: Staphylococcus aureus; experiment: Inhibition of hemolysin production in Staphylococcus aureus 12600T assessed as decrease in hemolytic zone on sheep blood agar at 5 mM after 16 to 48 hrs […]; format: functional, organism-based; settings: TDE = time-dependent effect; in short: as §3
[13] = tested on: Staphylococcus aureus; experiment: Inhibition of hemolysin production in Staphylococcus aureus 12600T assessed as decrease in hemolytic zone on sheep blood agar at 5 to 20 mM upto 48 hrs […]; format: functional, organism-based; in short: as §3
[14] = tested on: Staphylococcus aureus; experiment: Inhibition of agr quorom sensing in Staphylococcus aureus 8325-4 harboring pSB2035 assessed as […] at 50 to 200 uM after 7 hrs by GFP fluorescence reporter gene assay

What does the source list for `CCCCC/C=C/C1=C(CO)[C@H](O)[C@H]2O[C@@]2(C/C=C(\C)C(=O)O)C1=O` [AMBUIC ACID]?
inhibition [1]: Active; Activity [2]: inactive; Activity [3]: Active; pIC50 [4]: 5.00; inhibition [5]: inactive; inhibition [6]: Active; inhibition [7]: Active; inhibition [8]: Active; inhibition [9]: Active; inhibition [10]: tde; inhibition [11]: tde; inhibition [12]: tde; inhibition [13]: Dose-dependent effect; inhibition [14]: Active
